The full list was thinned out, with hits kept by preference.
BB579 growth dn – growth inhibitors of yeast BB579 in restrictive medium, primary screen, yeast lifespan-shortening project, S. cerevisiae | OD615, 48 h | inhibition, % at 10 µM | 140,000 compounds, 0.51% hits | AID 804, 2007;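 active means inhibition above a set limit, 3 SD over the mean compound inhibition, cut at about 44% in these data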
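Assay system: S. cerevisiae DeaD strain BB579 yeast. Medium: CSMM-D restrictive synthetic medium containing dextrose (glucose). Times: 4 h cell preincubation, 48 h compound exposure, 30 °C humidified. Signal: OD615 turbidity measurement. Benchmarks: positive control amphotericin B 10 µg/mL.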
PostGolgi yeast – phenotypic screen on post-Golgi transport, primary screen. 98,000 compounds, 0.9% hits. post-Golgi transport phenotypic cell assay. inhibition, % at 10 µM;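 further: yeast cells grown in 1536-well plates; yeast grown about 18 h at 30C before absorbance read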
Yeast lifespan up – compounds extending yeast replicative lifespan, primary screen, S. cerevisiae, OD615; S. cerevisiae growth with nicotinamide; deaD strain in restrictive glucose medium; inhibition of the nicotinamide effect, % at 10 µM; 130,000 compounds, 0.68% hits;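 active means inhibition above a set limit, placed 3 SD over the median of all compounds, cut at about 26% in these data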
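System: DeaD-strain S. cerevisiae / Buffer or medium: CSMM-D, restrictive glucose (dextrose) synthetic minimal medium / Probe or stimulus: nicotinamide, 1.5 mM, co-present with compound / Compound: one concentration, 10 µM, DMSO 0.25% / Incubation: 48 h compound exposure at 30 °C, humidified / Technique: optical density (absorbance) at 615 nm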
PostGolgi ctrl – growth inhibition of yeast control strain, primary screen, counter-screen for post-Golgi transport modulator project; 98,000 compounds, 5% hits; efflux-deficient yeast background strain, growth absorbance A615, 16 h; inhibition, % at 10 µM
Of the large screens only hits and unclear results are named; the others gave an inactive call. Unless noted, no stated cut-off is given here; in the data, active means inhibition above about 30%; inactive means the rest.

COc1ccccc1-c1cc(C(=O)NC(C)c2ccccc2)no1 (centres undefined)	PostGolgi ctrl 61
CCCCCc1nnc(NC(=O)C(=O)OCC)s1	Yeast lifespan up 39
CCOC(=O)NCc1ccc(CNC(=O)OCC)cc1	none
S=c1[nH]nc(COc2ccccc2)n1/N=C/c1ccc(Br)s1	PostGolgi ctrl 30.5
COc1cc(C=NCC2OCCc3ccccc32)cc(OC)c1 (centres undefined)	none (no result: PostGolgi yeast, PostGolgi ctrl)
COc1ccccc1NS(=O)(=O)c1cc([N+](=O)[O-])ccc1N/N=C/c1c(C)[nH]c2ccccc12	none
CCNCCNC(=O)c1c(O)c2cccc3c2n(c1=O)CCC3	Yeast lifespan up 70
COc1ccc(/C=N/NC(=O)CO/N=C(\C)c2cccs2)cc1	none
CCCCC(c1nnnn1CC1CCCO1)N1CCN(c2nc3ccccc3s2)CC1 (centres undefined)	Yeast lifespan up 73
CCN(C(=O)c1ccc(C(C)(C)C)cc1)c1nnc(Cn2nnc3ccccc32)s1	PostGolgi ctrl 43
CC1CN(C(=O)c2ccccc2)c2ccccc2NC1=O (centres undefined)	none (no result: PostGolgi yeast, PostGolgi ctrl)
Cc1ccc(-c2nn(-c3ccccc3)cc2C=C2C(=O)CC(C)(C)CC2=O)cc1	none
Cc1ccc2nc(NC(=O)c3ccc(NS(=O)(=O)c4cccs4)cc3)sc2c1	none (no result: PostGolgi yeast, PostGolgi ctrl)
CCN(CC)CCOc1ncnc2c1oc1ccccc12	none
CCOc1ccc(/C=N/O)cc1	none
CN=C1SC(CC(=O)Nc2ccccc2F)C(=O)N1C (centres undefined)	none
Cc1cc(C)c(S(=O)(=O)c2ccccc2)c(OC(=O)c2ccc(Cl)cc2Cl)n1	Yeast lifespan up 52
COc1ccc(N(C(=O)c2ccc(Cl)cc2)C2=CC3CCC(C2)N3C)cc1 (centres undefined)	none
CCCc1cc(N2CCCC2)n2nc(C)c(-c3ccccc3)c2n1	none
CCOc1cc(-c2noc(CCC(=O)Nc3cccnc3)n2)ccc1OC	PostGolgi ctrl 33
O=C(NCc1ccc2c(c1)OCO2)c1cccc(S(=O)(=O)N2CCCCC2)c1	PostGolgi ctrl 31
NC1=C([N+](=O)[O-])C(c2ccc(F)cc2)C2=C(CCCC2=O)O1 (centres undefined)	none (no result: PostGolgi yeast, PostGolgi ctrl)
CC(C)c1ccc(/C=C2\SC(N3CCCC3)=NC2=O)cc1	Yeast lifespan up 33.7 (no result: PostGolgi yeast, PostGolgi ctrl)
Cc1sc(NC(=O)c2ccco2)c(C(c2cccnc2)N2CCC(C)CC2)c1C (centres undefined)	PostGolgi yeast 86.3, PostGolgi ctrl 41.0
COc1cc(OC)cc(C(=O)Nn2c(C)nc3ccccc3c2=O)c1	none
CCn1c(N2CCN(C(=S)NC)CC2)nc2ccccc21	none
O=P(OC1CCCCC1)(OC1CCCCC1)C(O)c1ccc(Cl)cc1Cl (centres undefined)	none
COC(=O)c1c(NC(=O)C2CC2)sc2c1CCCC2	PostGolgi ctrl 35
COc1ccc(CS(=O)(=O)/C(Cl)=C(/Cl)C(=O)Nc2ccc(OC)nc2)cc1	PostGolgi ctrl 65
CNC(=S)N/N=C/c1cc(Br)cc(Br)c1O	none (no result: PostGolgi yeast, PostGolgi ctrl)
CCc1nc(N)c(C#N)c(-c2ccccc2OC)c1C	PostGolgi yeast 31.0
CCOC(=O)/C(=C\c1cccc(O)c1)c1nc2sc(C)c(C)c2c(=O)[nH]1	none (no result: PostGolgi yeast, PostGolgi ctrl)
Nc1nc(CN2CCCCCC2)nc(Nc2ccccc2)n1	none
Cc1ccc(C)c2[nH]c(=O)c(CN(Cc3ccco3)C(=O)Nc3ccccc3)cc12	PostGolgi ctrl 42
CCOCC(O)CS(=O)(=O)c1ccccn1 (centres undefined)	PostGolgi ctrl 35
O=C(NCC1OCCc2ccccc21)c1ccc(NC(=O)c2cccc(Br)c2)cc1 (centres undefined)	none (no result: PostGolgi yeast, PostGolgi ctrl)
Cc1ccc(Cl)cc1N1CCN(C(=O)C2(S(=O)(=O)c3ccc(Cl)cc3)CC2)CC1	PostGolgi ctrl 39.8
CCSc1nc2c(sc3nc(C)cc(C)c32)c(=O)[nH]1	PostGolgi ctrl 42
O=C(COc1ccc(Cl)cc1Cl)NCCCN1CCOCC1	PostGolgi yeast 64.9
CCC(C)(C)n1nnnc1C(c1ccc2ncccc2c1)N1CCCC(C)C1 (centres undefined)	none (no result: PostGolgi yeast, Yeast lifespan up, PostGolgi ctrl)
CC(C)(C)c1ccc(OCC(=O)NNC(=S)NC(=O)c2ccccc2[N+](=O)[O-])c(Br)c1	Yeast lifespan up 31.3 (no result: PostGolgi yeast, PostGolgi ctrl)
Cn1c[n+](C)cc1-c1ccc(/C(N)=N/O)cc1	none (no result: PostGolgi yeast, PostGolgi ctrl)
CC(C)CC(=O)O/N=C1\C(=O)N(Cc2ccc(Cl)cc2)c2ccc([N+](=O)[O-])cc21	PostGolgi ctrl 32.9
O=[N+]([O-])/C=C/c1cn(Cc2ccccc2)c2ccccc12	PostGolgi ctrl 43.0
COc1ccc(/C=C2\C(=O)N(c3c(Cl)cc(Cl)cc3Cl)N=C2NC(=O)c2cccc([N+](=O)[O-])c2)cc1	none (no result: PostGolgi yeast, PostGolgi ctrl)
O=C1C(Cl)=C(N2CCOCC2)C(=O)N1c1ccccc1Cl	none
CCCOc1ccc(C2/C(=C(\O)c3c(C)[nH]c(C(=O)OC)c3C)C(=O)C(=O)N2CCN(C)C)cc1 (centres undefined)	PostGolgi ctrl 31.5
Cc1ccc(S(=O)(=O)N(C)Cc2ccc(-c3nnc4n3CCC4)cc2)cc1	PostGolgi ctrl 32.8
C=C(C(=O)c1ccccc1)C(C)CC(=O)c1ccccc1 (centres undefined)	Yeast lifespan up 34 (no result: PostGolgi yeast, PostGolgi ctrl)
CCC(=O)Nc1nnc(SCc2ccc(F)cc2)s1	none (no result: PostGolgi yeast, Yeast lifespan up, PostGolgi ctrl)
Cc1oc(-c2ccc(Cl)cc2)nc1CN1CCC(C(=O)N2CCc3ccccc3C2)CC1	none
COc1ccc(C(=O)NN=C(Cc2ccccc2)Cc2ccccc2)cc1OC	none (no result: PostGolgi yeast, PostGolgi ctrl)
Cc1[nH]n(-c2ccccc2)c(=O)c1C(c1cccc([N+](=O)[O-])c1)c1c(C)[nH]n(-c2ccccc2)c1=O	Yeast lifespan up 29.9 (no result: PostGolgi yeast, PostGolgi ctrl)
COc1ccc(N2CCN(c3ncnc4c3[nH]c3ccccc34)CC2)cc1	none
Cc1nc2ccc(NC(=O)N3CCCCC3)cc2s1	none
CCCCCCCC(=O)N/N=C(\C)c1ccc(O)cc1O	none (no result: PostGolgi yeast, PostGolgi ctrl)
Cc1cc(Cl)ccc1OCCCC(=O)Nc1cccnc1	PostGolgi yeast 33.8
C[N+]1(C2CCC3CCCC2C3O)CCCC1 (centres undefined)	none (no result: PostGolgi yeast, PostGolgi ctrl)
CCn1c2ccccc2c2nnc(SCc3ccccc3)nc21	PostGolgi ctrl 61.2
O=C(COc1ccc(Cl)cc1Cl)NCCC1=CCCCC1	PostGolgi ctrl 48.3
O=[N+]([O-])c1cccc(/C=C/c2nc3ccc([N+](=O)[O-])cc3[nH]2)c1	PostGolgi ctrl 72.3
CC(C)c1ccc(S(=O)(=O)Nc2ccc(SC(F)F)cc2)cc1	none (no result: PostGolgi yeast, PostGolgi ctrl)
COc1ccc(OCCSc2nnc3sc4ccccc4n23)cc1	PostGolgi yeast 38.1
CCOC(=O)c1cc(-c2ccccc2)sc1NC(=O)C(C)Sc1nnc(C)s1 (centres undefined)	none (no result: PostGolgi yeast, PostGolgi ctrl)
O=C(N/C=C/c1ccccc1)Nc1ccc(Cl)cc1	none
COCCCNC(=O)c1cc2c(=O)n(C)c3ccccc3c2n1C	PostGolgi ctrl 39
NC(=S)N/N=C/C=C/c1ccccc1	none (no result: PostGolgi yeast, PostGolgi ctrl)
FC(F)(F)c1cccc(NC(=S)Nc2ccc(Cl)cc2Cl)c1	PostGolgi yeast 38, PostGolgi ctrl 53
CCOc1cc(C(=O)NC(C)c2ccncc2)cc(OCC)c1OCC (centres undefined)	none
CCCCCCCCCCCCCCCC[n+]1ccc(/C=N/O)cc1	BB579 growth dn 100 (no result: PostGolgi yeast, PostGolgi ctrl)
COc1ccccc1-c1nnc(SCC(=O)NC2CCS(=O)(=O)C2)n1CCc1ccccc1 (centres undefined)	none (no result: PostGolgi yeast, PostGolgi ctrl)

Assay outcomes: PubChem, SRMLSC
